Laboratory results reported in article PMC2964879 (Biochemistry, 2010).
≈ marks a conversion by molar mass, not a printed value.

How the values were obtained:
MbtA = settings: cited from earlier work
BasE [1] = molecular target: T1, BasE (Acinetobacter baumannii, UniProt A0A0D5YGP3); settings: for kcat, fold decrease relative to DHB / specificity constant, fold lower than DHB: relative to DHB; for KM, fold change relative to DHB: relative to DHB (increase in KM)
holo-BasF = assay: ESI-TOF mass spectrometry of aryl acid loading onto holo-BasF by BasE; type: biochemical, A. baumannii AB900; settings: 50 μM holo-BasF, 200 nM BasE, 250 μM aryl acid, 16 hours
Procedure, shortened: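 His-tagged BasF from A. baumannii AB900, expressed in E. coli, made holo in vitro with Sfp and CoA, then anion-exchange purified. Apo- and holo-BasF in the same buffer were reference samples. Samples were diluted in 50:50 water:acetonitrile with 0.1% formic acid and injected directly for ESI-TOF MS.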

EntE = settings: cited from earlier work
A. baumannii = assay: Antibacterial activity; type: cell-based
[2] = tested on: coupling enzymes inorganic pyrophosphatase and purine nucleoside phosphorylase; assay: Counter-test on the coupling enzymes of the continuous assay; type: biochemical; settings: 200 μM; data not shown
BasE [3] = molecular target: T1, BasE; assay: Kinetic inhibition experiments with the continuous coupled assay; type: biochemical, A. baumannii ATCC17978
BasE [4] = molecular target: T1, BasE; assay: Fluorescence polarization displacement assay, BasE-ATCC; type: binding, A. baumannii ATCC17978; settings: read-out: KD (FP) of the fluorescent probe
BasE [5] = molecular target: T1, BasE; assay: Fluorescence polarization displacement assay, BasE-AB900; type: binding, A. baumannii AB900; settings: read-out: KD (FP) of the fluorescent probe
BasE [6] = settings: read-out: dissociation constant Kia; nonvaried substrate in eq 2; cited from earlier work
BasE [7] = settings: ATP-PPi exchange, saturating ATP; cited from earlier work

For `Nc1nc(-c2ccccc2)nc2c1ncn2[C@@H]1O[C@H](COS(=O)(=O)NC(=O)c2ccccc2O)[C@@H](O)[C@H]1O` [5′-O-[N-(2-hydroxybenzoyl)sulfamoyl]-2-phenyladenosine], the binding constant (MbtA) is listed as “subnanomolar”.
`Nc1ncnc2c1ncn2[C@@H]1O[C@H](COP(=O)(O)OP(=O)(O)OP(=O)(O)O)[C@@H](O)[C@H]1O` [ATP] gave a kcat (BasE [1]; substrate of BasE, coupled assay, 25 °C, pH 8.0) of 2.8 ± 0.2 s⁻¹ and a Km (BasE [1]; substrate of BasE, coupled assay, 25 °C, pH 8.0, nonvaried substrates saturating) of 300 ± 71 µM.
For `O=C(O)c1ccccc1` [BA, benzoic acid], the loading (holo-BasF) was “partial”, the “kcat, fold decrease relative to DHB” value (BasE [1]) was ~10 fold and the “specificity constant, fold lower than DHB” value (BasE [1]) was “three orders of magnitude”. For the same compound, the “KM, fold change relative to DHB” value (BasE [1]) was ~100 fold.
With `O=C(O)c1cccc(O)c1` [Compound 3-HBA, 3-hydroxy benzoic acid] the loading (holo-BasF) was “partial” and the “specificity constant, fold lower than DHB” value (BasE [1]) was 60 fold.
For `Nc1ncnc2c1ncn2[C@@H]1O[C@H](COS(=O)(=O)NC(=O)c2cccc(O)c2O)[C@@H](O)[C@H]1O` [Compound 5, 5′-O-[N-(2,3-dihydroxybenzoyl)sulfamoyl]adenosine], the “inhibition of EntE (inhibition and dissociation constants, in words)” value (EntE) is listed as “slow tight-binding picomolar inhibitors” and the “antibacterial activity against A. baumannii” value (A. baumannii; unpublished results, D. Wilson and C. Aldrich) is listed as “do not possess any antibacterial activity”.
With `CCCCCCCCCCCCc1cn(-c2nc(N)c3ncn([C@@H]4O[C@H](COS(=O)(=O)NC(=O)c5ccccc5O)[C@@H](O)[C@H]4O)c3n2)nn1` [Compound 7, 2-(4-n-dodecyl-1,2,3-triazol-1-yl)-5′-O-[N-(2-hydroxybenzoyl)sulfamoyl]adenosine] the MIC (A. baumannii; Acinetobacter baumannii) was ~15 µM (≈ 10.5 µg/mL) and the antibacterial activity (A. baumannii; iron replete conditions) was “inactive”.
In the case of `O=C(O)c1cc(-c2ccccc2)nc2c1cnn2Cc1ccncc1` [Compound 8, 6-phenyl-1-(pyridin-4-ylmethyl)-1H-pyrazolo[3,4-b]pyridine-4-carboxylic acid], the “inhibition of the coupling enzymes” value [2] is reported as “did not inhibit”, the “modality of inhibition with respect to DHB and ATP” value (BasE [3]) is reported as “competitive inhibition with respect to both substrates” and the slow binding inhibition (BasE [3]; 10 min pre-incubation at 25 °C, data not shown) is reported as “did not exhibit slow binding inhibition”.
With `Nc1ncnc2c1ncn2[C@@H]1O[C@H](COS(=O)(=O)NC(=O)c2ccccc2O)[C@@H](O)[C@H]1OCCOCCOCCNC(=O)c1ccc2c(c1)C(=O)OC21c2ccc(O)cc2Oc2cc(O)ccc21` [Compound 9, 2′-O-{2-[2-(2-{[(fluorescein-5-yl)carbonyl]amino}ethoxy)ethoxy]ethoxy}-5′-O-[N-(2-hydroxybenzoyl)sulfamoyl]adenosine] the Kd (BasE [4]) was 84 ± 6 nM and the Kd (BasE [5]) was 144 ± 9 nM.
In the case of `O=C(O)c1cccc(O)c1O` [DHB, 2,3-dihydroxybenzoic acid], the loading (holo-BasF) is given as “full”, the Kd (BasE [6]) is given as 2630 nM and the Km (BasE [7]) is given as 1.5 µM. The kcat (BasE [7]) was 3.5 s⁻¹.
With `O=C(O)c1ccccc1O` [SAL, 2-hydroxybenzoic acid] the loading (holo-BasF) was “partial”, the “kcat, fold decrease relative to DHB” value (BasE [1]) was ~3 fold and the “specificity constant, fold lower than DHB” value (BasE [1]) was “approximately 6 fold”. For the same compound, the “KM, fold change relative to DHB” value (BasE [1]) was “approximately 2 fold”.
